For assay [1], the target named is CREB-binding protein (Homo sapiens, UniProt Q92793). Nature of the assay: Binding affinity to human CREBBP bromodomain expressed in Escherichia coli BL21 (DE3)-RIL assessed as dissociation constant by ITC assay. On the technique in general: ITC needs no label: the signal is the heat of the interaction.
Assay [2] deals with T1, CREB-binding protein/Histone acetyltransferase p300 (Homo sapiens) (UniProt Q09472+Q92793). Nature of the assay: Inhibition of CREBBP/EP300 in human HCT-116 cells assessed as reduction in c-Myc expression at 10 uM for 24 hrs by Western blot analysis. It is filed as cell-based. Summed up: (§1)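 HCT116 human colorectal cancer cells were exposed to ligand at 10 μM for 6, 16 or 24 h. c-Myc, H3K18Ac and H3K27Ac levels were read by western blot, with acetylation marks expressed relative to the t = 0 level.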
T1 sequence (Q09472 whole entry, looked up): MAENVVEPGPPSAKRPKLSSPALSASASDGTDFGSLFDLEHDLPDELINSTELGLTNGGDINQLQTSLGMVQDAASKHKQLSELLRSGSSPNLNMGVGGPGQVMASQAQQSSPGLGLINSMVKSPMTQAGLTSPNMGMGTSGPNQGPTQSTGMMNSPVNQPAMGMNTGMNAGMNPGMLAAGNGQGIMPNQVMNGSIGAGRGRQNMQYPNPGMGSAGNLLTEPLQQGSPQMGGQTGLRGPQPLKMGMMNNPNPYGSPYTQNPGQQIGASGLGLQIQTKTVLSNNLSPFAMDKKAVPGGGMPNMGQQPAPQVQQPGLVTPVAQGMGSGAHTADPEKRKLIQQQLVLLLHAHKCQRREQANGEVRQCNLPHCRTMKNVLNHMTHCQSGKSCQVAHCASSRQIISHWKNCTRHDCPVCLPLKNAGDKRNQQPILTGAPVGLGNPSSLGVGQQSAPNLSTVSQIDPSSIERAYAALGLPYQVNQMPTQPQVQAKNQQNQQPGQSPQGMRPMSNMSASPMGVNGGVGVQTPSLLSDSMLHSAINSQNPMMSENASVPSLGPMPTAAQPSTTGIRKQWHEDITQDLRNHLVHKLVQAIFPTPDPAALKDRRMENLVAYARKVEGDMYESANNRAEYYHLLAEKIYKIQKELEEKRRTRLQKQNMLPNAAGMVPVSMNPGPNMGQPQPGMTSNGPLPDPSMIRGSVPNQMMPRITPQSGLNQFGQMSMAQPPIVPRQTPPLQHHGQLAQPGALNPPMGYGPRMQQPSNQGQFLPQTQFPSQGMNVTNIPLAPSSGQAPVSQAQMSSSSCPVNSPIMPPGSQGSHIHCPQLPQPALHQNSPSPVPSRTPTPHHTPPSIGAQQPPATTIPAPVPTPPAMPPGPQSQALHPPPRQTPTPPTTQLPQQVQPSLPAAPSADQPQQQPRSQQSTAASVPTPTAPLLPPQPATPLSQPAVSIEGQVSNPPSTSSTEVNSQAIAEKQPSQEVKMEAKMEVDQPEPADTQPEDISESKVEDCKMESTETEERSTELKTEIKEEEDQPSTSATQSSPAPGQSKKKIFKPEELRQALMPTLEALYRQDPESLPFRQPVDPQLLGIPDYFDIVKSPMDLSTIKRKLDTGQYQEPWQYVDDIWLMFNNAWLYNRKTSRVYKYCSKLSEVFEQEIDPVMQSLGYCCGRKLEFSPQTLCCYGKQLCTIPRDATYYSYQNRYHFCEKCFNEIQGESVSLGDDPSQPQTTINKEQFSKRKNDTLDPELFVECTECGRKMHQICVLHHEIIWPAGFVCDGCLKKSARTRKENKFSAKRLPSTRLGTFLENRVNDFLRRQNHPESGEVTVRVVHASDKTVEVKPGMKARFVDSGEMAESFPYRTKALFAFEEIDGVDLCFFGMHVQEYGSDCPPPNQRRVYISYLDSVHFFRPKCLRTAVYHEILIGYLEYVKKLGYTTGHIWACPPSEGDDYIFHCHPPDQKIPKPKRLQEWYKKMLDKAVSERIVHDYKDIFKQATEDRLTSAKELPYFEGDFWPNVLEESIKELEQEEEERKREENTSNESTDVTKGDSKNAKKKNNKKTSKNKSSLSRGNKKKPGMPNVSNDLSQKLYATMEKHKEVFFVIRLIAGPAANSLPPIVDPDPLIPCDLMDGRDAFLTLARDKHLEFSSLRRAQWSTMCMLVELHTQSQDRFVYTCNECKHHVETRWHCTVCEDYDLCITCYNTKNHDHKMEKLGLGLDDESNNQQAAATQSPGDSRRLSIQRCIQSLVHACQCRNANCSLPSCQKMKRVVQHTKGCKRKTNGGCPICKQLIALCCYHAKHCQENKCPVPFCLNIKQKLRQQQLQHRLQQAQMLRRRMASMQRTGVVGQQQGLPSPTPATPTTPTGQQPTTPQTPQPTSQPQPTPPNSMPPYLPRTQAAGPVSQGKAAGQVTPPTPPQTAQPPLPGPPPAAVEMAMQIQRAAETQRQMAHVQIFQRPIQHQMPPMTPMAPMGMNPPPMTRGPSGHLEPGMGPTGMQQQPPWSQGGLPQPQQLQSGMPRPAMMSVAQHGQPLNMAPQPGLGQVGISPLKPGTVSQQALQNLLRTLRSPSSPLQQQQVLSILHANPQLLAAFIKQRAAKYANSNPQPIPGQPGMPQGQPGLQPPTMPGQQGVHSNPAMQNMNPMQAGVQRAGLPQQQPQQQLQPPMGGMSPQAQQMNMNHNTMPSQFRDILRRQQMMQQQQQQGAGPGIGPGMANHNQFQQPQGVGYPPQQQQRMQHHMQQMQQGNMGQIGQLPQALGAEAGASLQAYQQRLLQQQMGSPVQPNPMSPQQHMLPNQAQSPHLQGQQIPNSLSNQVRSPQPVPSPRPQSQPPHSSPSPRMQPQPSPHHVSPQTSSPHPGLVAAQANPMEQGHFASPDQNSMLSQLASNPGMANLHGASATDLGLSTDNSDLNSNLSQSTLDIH
T1 sequence (Q92793 whole entry, looked up): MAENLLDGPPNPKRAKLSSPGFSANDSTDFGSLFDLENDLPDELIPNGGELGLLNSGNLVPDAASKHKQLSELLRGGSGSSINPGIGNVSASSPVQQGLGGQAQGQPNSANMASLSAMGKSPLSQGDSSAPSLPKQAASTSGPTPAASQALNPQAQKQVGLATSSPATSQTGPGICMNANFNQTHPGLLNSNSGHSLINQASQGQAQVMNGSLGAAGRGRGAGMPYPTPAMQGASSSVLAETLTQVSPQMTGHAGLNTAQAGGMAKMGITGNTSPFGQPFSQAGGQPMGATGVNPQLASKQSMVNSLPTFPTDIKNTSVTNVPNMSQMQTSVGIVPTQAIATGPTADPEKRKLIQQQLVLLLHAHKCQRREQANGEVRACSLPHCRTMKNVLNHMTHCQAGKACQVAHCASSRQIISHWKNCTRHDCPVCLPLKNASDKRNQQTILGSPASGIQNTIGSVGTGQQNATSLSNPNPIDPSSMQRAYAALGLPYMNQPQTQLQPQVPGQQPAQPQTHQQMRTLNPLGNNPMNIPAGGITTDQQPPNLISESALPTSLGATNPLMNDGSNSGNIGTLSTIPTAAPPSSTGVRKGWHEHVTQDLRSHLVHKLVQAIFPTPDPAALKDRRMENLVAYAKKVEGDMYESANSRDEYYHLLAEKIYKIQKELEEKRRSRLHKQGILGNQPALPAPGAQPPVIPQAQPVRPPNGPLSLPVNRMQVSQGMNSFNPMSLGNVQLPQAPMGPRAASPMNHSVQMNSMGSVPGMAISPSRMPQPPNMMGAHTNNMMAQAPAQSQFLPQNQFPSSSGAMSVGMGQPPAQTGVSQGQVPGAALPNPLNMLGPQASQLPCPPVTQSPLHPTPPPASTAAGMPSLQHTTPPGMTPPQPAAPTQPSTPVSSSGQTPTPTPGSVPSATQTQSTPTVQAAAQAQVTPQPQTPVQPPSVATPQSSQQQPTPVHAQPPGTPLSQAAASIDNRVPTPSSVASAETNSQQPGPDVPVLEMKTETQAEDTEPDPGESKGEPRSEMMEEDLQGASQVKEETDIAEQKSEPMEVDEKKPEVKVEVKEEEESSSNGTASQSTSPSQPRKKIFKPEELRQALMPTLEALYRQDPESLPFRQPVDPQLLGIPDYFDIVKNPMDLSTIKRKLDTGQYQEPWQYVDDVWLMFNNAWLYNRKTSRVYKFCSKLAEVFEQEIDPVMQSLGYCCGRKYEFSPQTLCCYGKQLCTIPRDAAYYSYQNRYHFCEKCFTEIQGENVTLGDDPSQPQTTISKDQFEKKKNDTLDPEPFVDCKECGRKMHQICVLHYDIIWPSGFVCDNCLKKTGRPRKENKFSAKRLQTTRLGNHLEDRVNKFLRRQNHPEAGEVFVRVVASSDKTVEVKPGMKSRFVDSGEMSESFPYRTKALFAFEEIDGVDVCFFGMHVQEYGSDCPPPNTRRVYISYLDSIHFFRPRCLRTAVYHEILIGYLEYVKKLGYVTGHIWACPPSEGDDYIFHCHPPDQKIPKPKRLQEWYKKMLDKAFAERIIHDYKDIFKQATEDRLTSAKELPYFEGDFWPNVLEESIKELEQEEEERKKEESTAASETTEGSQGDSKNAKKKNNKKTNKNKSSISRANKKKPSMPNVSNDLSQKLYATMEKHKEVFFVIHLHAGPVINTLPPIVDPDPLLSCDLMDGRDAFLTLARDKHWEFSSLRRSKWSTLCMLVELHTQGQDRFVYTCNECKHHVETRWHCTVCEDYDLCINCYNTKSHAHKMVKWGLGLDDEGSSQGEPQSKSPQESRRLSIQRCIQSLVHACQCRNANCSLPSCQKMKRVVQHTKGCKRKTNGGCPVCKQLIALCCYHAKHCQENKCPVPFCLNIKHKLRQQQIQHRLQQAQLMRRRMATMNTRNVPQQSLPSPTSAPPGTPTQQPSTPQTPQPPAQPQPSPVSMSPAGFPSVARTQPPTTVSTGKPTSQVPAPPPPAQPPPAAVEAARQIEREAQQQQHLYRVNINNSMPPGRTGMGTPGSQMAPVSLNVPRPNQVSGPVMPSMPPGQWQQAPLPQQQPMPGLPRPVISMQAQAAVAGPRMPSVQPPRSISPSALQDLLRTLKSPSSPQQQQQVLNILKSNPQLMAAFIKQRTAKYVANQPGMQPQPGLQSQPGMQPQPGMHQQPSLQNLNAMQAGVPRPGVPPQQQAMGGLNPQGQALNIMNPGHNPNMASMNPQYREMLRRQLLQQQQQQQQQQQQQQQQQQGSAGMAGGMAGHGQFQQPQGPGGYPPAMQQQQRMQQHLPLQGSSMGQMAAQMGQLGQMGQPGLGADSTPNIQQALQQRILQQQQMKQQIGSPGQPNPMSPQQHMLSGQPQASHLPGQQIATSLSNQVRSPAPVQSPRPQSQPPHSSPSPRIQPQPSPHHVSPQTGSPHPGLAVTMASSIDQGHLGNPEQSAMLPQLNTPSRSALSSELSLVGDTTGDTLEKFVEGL
Background: In western blotting, separated proteins are transferred to a membrane and probed.

Assay [3] has as its target T1, CREB-binding protein/Histone acetyltransferase p300 (Homo sapiens). Nature of the assay: Inhibition of CREBBP/EP300 in human HCT-116 cells assessed as reduction in c-Myc mRNA expression at 10 uM by Q-PCR analysis. It is filed as cell-based.
For assay [4] the target is unchanged. Nature of the assay: Inhibition of CREBBP/EP300 in human HCT-116 cells assessed as reduction in H3K18Ac at 10 uM for 24 hrs by Western blot analysis. The format is cell-based. Summed up: as §1
For assay [5] the target is unchanged. Description: Inhibition of CREBBP/EP300 in human HCT-116 cells assessed as reduction in H3K27Ac at 10 uM for 24 hrs by Western blot analysis. It is filed as cell-based. In a few lines:
as §1

Activity calls are given as the source filed them. No cut-off for these calls is given here.

CREB-binding protein, sequence (Q92793 whole entry): as the sequence (Q92793 whole entry, looked up) above

As a reminder, the inhibition is the share of the control response that was lost under treatment. With `COc1ccc2c(c1)N(CCC/C=C/c1cccc3c1N[C@@H](C)CC(=O)N3)CCC2`, the Kd entry in assay [1] was “Not Active”. In assay [2], the inhibition entry was “inactive”.
For the compound `COc1ccc2c(c1)N(CCC/C=C/c1cccc3c1N[C@H](C)CC(=O)N3)CCC2`, in assay [3], the inhibition result was “Active”. Further, the inhibition in assay [4] and in assay [5] was 30% throughout.

The values above are taken from ChEMBL document CHEMBL5029150, “Controlling Intramolecular Interactions in the Design of Selective, High-Affinity Ligands for the CREBBP Bromodomain” (J Med Chem, 2021).
